Tests used:
[1] = Toxicity in male Sprague-Dawley rat assessed as change in hematocrit level at 50 mg/kg/day, po administered for 4 weeks followed by 2 week recovery period (Rvb =45.2 +/- 1.7 %); type: organism-based; details: in vivo, 672 h
[2] = Toxicity in male Sprague-Dawley rat assessed as change in hematocrit level at 150 mg/kg/day, po administered for 4 weeks followed by 2 week recovery period (Rvb =45.2 +/- 1.7 %); type: organism-based; details: in vivo, 672 h
[3] = Clearance in Balb/c mouse at 2.5 mg/kg, iv by LC-MS/MS analysis; type: ADME, organism-based; details: in vivo
Method in brief: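 Female BALB/c mice (20–25 g), five per route. Oral dose 25 mg/kg in 0.5% carboxymethyl cellulose; i.v. dose 2.5 mg/kg in 10% DMSO/physiological saline. Blood sampled 5 min–72 h after p.o. and 2 min–48 h after i.v. Analyte quantified by LC/MS/MS (ESI positive, C18, isocratic methanol/water). Parameters from non-compartmental analysis.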

[4] = Toxicity in male Sprague-Dawley rat assessed as changes in neuropsychic symptoms at 50 to 450 mg/kg/day, po administered for 4 weeks followed by 2 week recovery period measured during last 24 hrs of recovery period; type: organism-based; details: in vivo, 672 h, dose 50-450 mg/kg/day
Method in brief: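 SD rats aged 6-7 weeks, 12 male and 12 female per group, in four groups: vehicle control, 50, 150 and 450 mg/kg/day. Dosing was oral, once daily, for 4 weeks, then a 2-week recovery period. Clinical symptoms were observed starting before administration. 8 per sex were dissected after the last dose and the remaining 4 per sex after 14 days of recovery.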

[5] = Toxicity in female Sprague-Dawley rat assessed as effect on food consumption at 50 to 450 mg/kg/day, po administered for 4 weeks measured at 1 week interval; type: organism-based; details: in vivo, 672 h, dose 50-450 mg/kg/day
Method in brief: (§1)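 SD rats, 6-7 weeks old (96 in total), split into vehicle, 50, 150 and 450 mg/kg/day groups of 12 females and 12 males each, given oral doses once daily for 4 weeks, then 2 weeks of recovery. Mortality, body weight, food intake, eyes, urine and neuropsychic signs were observed. Organ and bone marrow histopathology was done on 8 rats per sex per group after the last dose and on the remaining 4 per sex after 14 days of recovery.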

[6] = Toxicity in male Sprague-Dawley rat assessed as change in neutrophil level at 50 mg/kg/day, po administered for 4 weeks followed by 2 week recovery period (Rvb =15.9 +/- 3.4 %); type: organism-based; details: in vivo, 672 h
[7] = Apparent permeability in human Caco-2 cells at 50 uM after 1 hr by UPLC analysis; type: ADME, cell-based
Method in brief: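 Caco-2 monolayers on Transwells, cultured 21 days, TEER required >500 Ω×cm². Compound at 50 μM added apically, 1 h at 37 °C. Transported compound quantified by UPLC. Papp = (dQ/dt)/(C0×A).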

[8] = Toxicity in male Sprague-Dawley rat assessed as changes in neuropsychic symptoms at 50 to 450 mg/kg/day, po administered for 4 weeks measured during last 24 hrs of treatment period; type: organism-based; details: in vivo, 672 h, dose 50-450 mg/kg/day
[9] = Toxicity in male Sprague-Dawley rat assessed as change in lymphocyte level at 50 mg/kg/day, po administered for 4 weeks followed by 2 week recovery period (Rvb =77.4 +/- 3.7 %); type: organism-based; details: in vivo, 672 h
[10] = Half life in human hepatocytes at 2 uM by LC-MS/MS analysis; type: ADME, cell-based, Hepatocyte
Method in brief: (§2)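 Hepatocytes (male CD-1 mouse, male SD rat, male beagle dog, male cynomolgus monkey, pooled human), final 1 μM compound and 1 million cells/mL, made by mixing 2 μM compound with 2 million cells/mL. Incubated at 37 °C in a CO2 incubator; sampled at 0, 15, 30, 60, 90 and 120 min. Quenched with methanol/ACN containing 0.1% formic acid. Parent remaining measured by LC-MS/MS.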

[11] = Toxicity in female Sprague-Dawley rat assessed as change in lymphocyte level at 50 mg/kg/day, po administered for 4 weeks followed by 2 week recovery period (Rvb =76.9 +/- 4.6 %); type: organism-based; details: in vivo, 672 h
[12] = Toxicity in male Sprague-Dawley rat assessed as change in reticulocyte level at 50 mg/kg/day, po administered for 4 weeks followed by 2 week recovery period (Rvb =2.48 +/- 0.34 %); type: organism-based; details: in vivo, 672 h
[13] = Toxicity in male Sprague-Dawley rat assessed as change in mean platelet volume at 150 mg/kg/day, po administered for 4 weeks followed by 2 week recovery period (Rvb =7.0 +/- 0.4 fL); type: organism-based; details: in vivo, 672 h
[14] = Toxicity in female Sprague-Dawley rat assessed as ophthalmic changes at 50 to 450 mg/kg/day, po administered for 4 weeks followed by 2 week recovery period measured within 7 days of post recover period; type: organism-based; details: in vivo, 672 h, dose 50-450 mg/kg/day; method in brief: as §1
[15] = Toxicity in male Sprague-Dawley rat assessed as histopathological changes in bone marrow at 450 mg/kg/day, po administered for 4 weeks followed by 2 week recovery period; type: organism-based; details: in vivo, 672 h
Cytochrome P450 2C9 = Cytochrome P450 2C9 (Homo sapiens, UniProt P11712); assay: Inhibition of CYP2C9 in human liver microsomes after 20 mins by LC-MS/MS analysis; type: ADME
[16] = Toxicity in male Sprague-Dawley rat assessed as change in neutrophil level at 150 mg/kg/day, po administered for 4 weeks followed by 2 week recovery period (Rvb =15.9 +/- 3.4 %); type: organism-based; details: in vivo, 672 h
[17] = Toxicity in female Sprague-Dawley rat assessed as change in mean corpuscular volume at 50 mg/kg/day, po administered for 4 weeks followed by 2 week recovery period (Rvb =56.1 +/- 0.8 fL); type: organism-based; details: in vivo, 672 h
[18] = Toxicity in male Sprague-Dawley rat assessed as change in mean platelet volume at 50 mg/kg/day, po administered for 4 weeks followed by 2 week recovery period (Rvb =7.0 +/- 0.4 fL); type: organism-based; details: in vivo, 672 h
[19] = Toxicity in male Sprague-Dawley rat assessed as abnormalities in urine at 50 to 450 mg/kg/day, po administered for 4 weeks followed by 2 week recovery period measured within last 7 days of recover period; type: organism-based; details: in vivo, 672 h, dose 50-450 mg/kg/day; method in brief: as §1
[20] = Toxicity in male Sprague-Dawley rat assessed as change in red blood cell count at 450 mg/kg/day, po administered for 4 weeks followed by 2 week recovery period (Rvb =7.86 +/- 0.32 10^12/L); type: organism-based; details: in vivo, 672 h
[21] = Half life in Beagle dog hepatocytes at 2 uM by LC-MS/MS analysis; type: ADME, cell-based, Canis lupus familiaris, Hepatocyte; method in brief: as §2
[22] = Toxicity in male Sprague-Dawley rat assessed as histopathological changes in bone marrow at 450 mg/kg/day, po administered for 4 weeks measured post last dose; type: organism-based; details: in vivo, 672 h
[23] = Toxicity in female Sprague-Dawley rat assessed as change in platelet count at 150 mg/kg/day, po administered for 4 weeks followed by 2 week recovery period (Rvb =1051 +/- 122 10^9/L); type: organism-based; details: in vivo, 672 h
[24] = Tmax in Balb/c mouse at 2.5 mg/kg, iv by LC-MS/MS analysis; type: ADME, organism-based; details: in vivo
Method in brief: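 Female BALB/c mice, 20-25 g, five per route. Dosed 25 mg/kg p.o. in 0.5% carboxymethyl cellulose or 2.5 mg/kg i.v. in 10% DMSO/saline. Blood sampled 5 min-72 h (p.o.) or 2 min-48 h (i.v.), quantified by LC/MS/MS with ESI+. Parameters by non-compartmental analysis; F = (AUCpo×dose_iv)/(AUCiv×dose_po)×100%.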

Cytochrome P450 2C9, sequence (P11712 whole entry): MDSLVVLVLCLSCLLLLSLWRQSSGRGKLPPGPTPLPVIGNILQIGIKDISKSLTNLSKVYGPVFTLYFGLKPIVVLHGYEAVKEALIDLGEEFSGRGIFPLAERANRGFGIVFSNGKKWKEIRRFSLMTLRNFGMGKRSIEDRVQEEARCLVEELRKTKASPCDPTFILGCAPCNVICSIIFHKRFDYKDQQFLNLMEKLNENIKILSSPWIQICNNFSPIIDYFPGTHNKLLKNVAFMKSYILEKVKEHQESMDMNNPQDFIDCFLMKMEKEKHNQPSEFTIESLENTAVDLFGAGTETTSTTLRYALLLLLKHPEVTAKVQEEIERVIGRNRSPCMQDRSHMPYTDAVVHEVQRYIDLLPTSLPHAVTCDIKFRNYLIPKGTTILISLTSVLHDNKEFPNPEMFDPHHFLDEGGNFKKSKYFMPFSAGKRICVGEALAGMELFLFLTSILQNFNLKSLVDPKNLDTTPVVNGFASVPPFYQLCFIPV

CC(=O)NC[C@@H]1OC(=O)N2c3cc(F)c(N4CCSCC4)cc3OC[C@@H]12
Activity [1]: 43.5%
Activity [2]: 44.5%
clearance [3]: 36.5 mL/min/kg
Activity [4]: Non-Toxic
Activity [5]: Non-Toxic
Activity [6]: 13%
Papp at 1 h, 50 µM [7]: 67.6 ×10⁻⁶ cm/s
Activity [8]: Non-Toxic
Activity [9]: 82%
half-life at 2 µM [10]: > 8.33 h
Activity [11]: 80.7%
Activity [12]: 2.97%
Activity [13]: 7 fL
Activity [14]: Non-Toxic
Activity [15]: Non-Toxic
IC50 (Cytochrome P450 2C9): > 50 µM
Activity [16]: 17%
Activity [17]: 56.5 fL
Activity [18]: 7 fL
Activity [19]: Non-Toxic
Activity [20]: 7.46 10^12/L
half-life at 2 µM [21]: 1.13 h
Activity [22]: Non-Toxic
Activity [23]: 787 10^9/L

CC(=O)NC[C@@H]1OC(=O)N2c3cc(F)c(N4CC[S+]([O-])CC4)cc3OC[C@@H]12
Tmax [24]: 0.7 h

— ChEMBL document CHEMBL4725282, “Discovery of a Conformationally Constrained Oxazolidinone with Improved Safety and Efficacy Profiles for the Treatment of Multidrug-Resistant Tuberculosis” (J Med Chem, 2020)
